Measured values taken from PMC3517046 (ChemMedChem, 2011).

Columns and labels:
[1] = target: recombinant, purified human ATX (Homo sapiens, UniProt Q13822); test: ATX IC50 and mechanism of inhibition; type: biochemical
Method in brief: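 Recombinant purified human ATX with FS3 (1 µM final) in Tris 50 mM, NaCl 140 mM, KCl 5 mM, CaCl2 1 mM, MgCl2 1 mM, pH 8.0, plus 15 µM fatty-acid-free BSA. IC50 came from full dose-responses. For mechanism, FS3 was varied 0.3–20 µM at three inhibitor levels including zero.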

ATX [2] = target: T1, ATX (Homo sapiens, UniProt Q13822); test: Inhibition of LPA production from ADMAN-LPC by ATX; type: biochemical; conditions: compound 3 μM, 0.5 μM ADMAN-LPC, 100 nM ATX
Method in brief: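 ADMAN-LPC (0.5 µM final) was incubated with 100 nM ATX, with or without 3 µM test compound, at 37 °C for 4 h. Lipids were extracted and separated by silica TLC in CHCl3/MeOH/NH4OH (60:35:8). Fluorescent LPC and LPA bands were visualized under a UV imager.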

ATX [3] = target: T1, ATX; test: Inhibition of pNP-TMP hydrolysis by ATX; type: biochemical; conditions: compound 10 μM, 5 mM pNP-TMP, 4 nM ATX; compared with LPA 18:1 10 μM
Method in brief: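 Reactions held 4 nM ATX and 5 mM pNP-TMP, with vehicle or 10 µM test compound, in Tris 50 mM/NaCl 140 mM/KCl 5 mM/CaCl2 1 mM/MgCl2 1 mM, pH 8.0. They ran at 37 °C with absorbance monitored at 405 nm.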

MM1 hepatoma cells = test: MM1 cell invasion of HUVEC monolayers; type: cell-based, rat
Method in brief: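 HUVECs (passage 7, 1.3×10^5/well) were grown on 0.2% gelatin for two days to confluence. Rat MM1 hepatoma cells, calcein AM-labelled (2 µg/mL, 2 h), were seeded at 5×10^4/well. Invasion ran 24 h in MCDB-131 with 1% serum, with or without 1.5 µM LPC (BSA-complexed, 30 µM BSA final). After five PBS rinses and formalin fixation, flattened cells beneath the monolayer were counted in ≥5 fields at 100×.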

[4] = Pharmacokinetics after i.v. bolus; type: in vivo, Sprague-Dawley rats; conditions: rat
Method in brief: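 Male Sprague–Dawley rats (250–275 g) fitted with jugular and femoral catheters received a single 5.8 mg/kg i.v. femoral bolus; drug was dissolved in propylene glycol and diluted in rat plasma. Jugular blood was drawn from 5 to 1440 min into lithium heparin. Plasma was butanol-extracted at pH 4.0 with internal standard and quantified by LC-MS/MS on a C8 column. Non-compartmental analysis gave AUC (trapezoidal), CL=dose/AUC, MRT=AUMC/AUC and Vdss=CL×MRT.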

plasma LPA = test: Plasma LPA levels after i.v. bolus; type: in vivo, Sprague-Dawley rats; conditions: rat, i.v. 5.8 mg/kg, first rapid decrease
Swiss mice = test: Acute murine toxicity study; type: in vivo; conditions: 1-10-30 mg/kg/day for 10 days
NPP6 = target: T2, NPP6 (Homo sapiens, UniProt Q6UWR7); test: NPP6 inhibition assay; type: biochemical; conditions: read-out: NPP6 Activity, % control (10μM)
T2 sequence (Q6UWR7 23-440): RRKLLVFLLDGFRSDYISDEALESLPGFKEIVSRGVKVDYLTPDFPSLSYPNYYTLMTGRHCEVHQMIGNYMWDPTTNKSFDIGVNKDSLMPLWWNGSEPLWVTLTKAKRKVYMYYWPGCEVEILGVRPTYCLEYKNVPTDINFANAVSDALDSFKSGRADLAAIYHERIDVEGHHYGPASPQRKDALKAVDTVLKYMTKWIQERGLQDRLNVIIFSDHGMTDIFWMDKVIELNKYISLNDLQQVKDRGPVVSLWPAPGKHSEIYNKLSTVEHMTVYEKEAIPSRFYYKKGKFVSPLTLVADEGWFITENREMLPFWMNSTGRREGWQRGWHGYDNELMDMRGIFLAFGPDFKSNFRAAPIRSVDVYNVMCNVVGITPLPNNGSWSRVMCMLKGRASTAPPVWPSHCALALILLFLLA
Method in brief: (§1)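 Recombinant purified NPP6 or NPP7 (8.3 nM final) was incubated with pNPPC (10 µM) and a single 10 µM compound concentration. Liberated p-nitrophenol was read at 405 nm for up to 1 h, within the linear range. Activity was normalized to vehicle control.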

NPP7 = target: T3, NPP7 (Homo sapiens, UniProt Q6UWV6); test: NPP7 inhibition assay; type: biochemical; conditions: read-out: NPP7 Activity, % control (10μM)
T3 sequence (Q6UWV6 22-458): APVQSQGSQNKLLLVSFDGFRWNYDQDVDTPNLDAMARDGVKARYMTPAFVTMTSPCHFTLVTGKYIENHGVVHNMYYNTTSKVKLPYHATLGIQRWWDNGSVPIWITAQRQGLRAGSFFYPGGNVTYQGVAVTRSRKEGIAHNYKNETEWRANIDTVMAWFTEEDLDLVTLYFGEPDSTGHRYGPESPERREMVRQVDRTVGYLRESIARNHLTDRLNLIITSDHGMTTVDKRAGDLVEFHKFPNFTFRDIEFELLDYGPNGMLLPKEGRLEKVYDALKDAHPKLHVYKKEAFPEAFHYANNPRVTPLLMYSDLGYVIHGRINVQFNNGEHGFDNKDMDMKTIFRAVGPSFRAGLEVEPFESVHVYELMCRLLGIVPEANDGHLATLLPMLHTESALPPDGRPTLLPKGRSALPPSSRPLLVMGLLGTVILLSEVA
Method in brief: as §1

[5] = male, Sprague-Dawley, plasma, iv, 5.8 mg/kg

| Compound | ATX Mechanism of Inhibition ([1]; FS-3 substrate 0.3-20 μM, inhibitor 0, 0.5x, 2x IC50) | ATX Ki′ ([1]; affinity for enzyme substrate complex, FS-3) [µM] | inhibition of hydrolysis of ADMAN-LPC (LPA production) (ATX [2]) | inhibition of hydrolysis of pNP-TMP (ATX [3]) | basal rate of invasion of HUVEC monolayer (MM1 hepatoma cells; compounds alone, without LPC) | LPC-dependent invasion of the HUVEC monolayer (MM1 hepatoma cells; with 1.5 μM LPC, 24 h) | MRT [4, 5] [h] | clearance [4, 5] [L/h/kg] | half-life ([4]; male, Sprague-Dawley, plasma, iv, 5.8 mg/kg, terminal half-life, i.v. 5.8 mg/kg) [h] | mean plasma residence time ([4]; i.v. 5.8 mg/kg) [h] | time of nadir of plasma LPA levels (plasma LPA) [min] | death (Swiss mice) | non-observable adverse effect level (Swiss mice; i.p.) [mg/kg] | remaining activity at 10 µM (NPP6) [%] | remaining activity at 10 µM (NPP7) [%] |
| --- | --- | --- | --- | --- | --- | --- | --- | --- | --- | --- | --- | --- | --- | --- | --- |
| CCCCCCCCCCCCCCCc1ccc(CP(=O)(O)O)cc1 [Compound 22, 4-pentadecylbenzylphosphonic acid] | Mixed | 0.28 | inhibited | inhibit the hydrolysis | did not reduce | dose-dependently inhibited | 7.6 | 0.516 ± 0.03 | 10 | 7.6 ± 0.5 | 60 | No death was detected in any of the groups | > 10 |  |  |
| CCCCCCCCCCCCCC(=O)Nc1ccc(CP(=O)(O)O)cc1 [Compound S32826, 4-tetradecanoylaminobenzyl phosphonic acid] |  |  |  |  |  |  |  |  |  |  |  |  |  | 102 | 101 |
